Bioassay records: PubChem, Broad Institute
CaV13 FRET inh: Primary screen for inhibitors of IQ motif and Ca2+-dependent inactivation inhibitor domain binding in CACNA1D, Förster resonance energy transfer in living cells, …; HEK cells, CFP/YFP FRET ICDI-IQ, plate reader, 10 min; percent FRET-ratio fall versus neutral wells; inhibition, % at 12.3 µM; 340,000 compounds, 0.098% hits; AID 743397;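 active = mean replicate inhibition of at least 30% and at least 1% of replicates passing that level; inconclusive = only one of the two criteria is met; inactive = neither criterion is met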
CAL PDZ FP-1: untagged CAL PDZ binding inhibitors, primary screen, biochemical, fluorescence polarization, HTS; AID 602252, 2012; 300,000 compounds, 0.92% hits; purified CAL PDZ, TMR-peptide fluorescence polarization, 1 h; Golgi-associated PDZ and coiled-coil motif-containing protein (Homo sapiens), Q9HD26; inhibition, % at 24.9 µM;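 active = mean inhibition of at least 30% with at least half of replicates also reaching 30%; inconclusive = no clear call, values can overlap the other calls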
LANA DNA inh: inhibitors of KSHV C-LANA binding to DNA, primary screen, biochemical, fluorescence polarization, FAM-LBS DNA, MBP-C-LANA, single point. Kaposi's sarcoma herpesvirus LANA C-terminal domain (residues 932-1162) DNA binding. inhibition, % at 9 µM. 340,000 compounds, 0.078% hits. AID 504423, 2011;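 active = highest replicate inhibition at or above 60% at 9 µM, even if other replicates fall short; inactive = all replicates below 60% inhibition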
LANA-H2B inh: blockers of LANA interaction with H2A/H2B – biochemical, FP readout, HTS, primary screen | Protein LANA1 (Human herpesvirus 8 type P (isolate GK18)), Q9QR71 | cell-free LANA-H2A/H2B peptide, fluorescence polarization | inhibition, % (concentration not given with the values) | 320,000 compounds, 0.6% hits; in the data active = inhibition mostly above about 10%, no sharp cut-off; inactive = mostly below about 6.7%
Target sequence (Q9QR71 whole entry, looked up): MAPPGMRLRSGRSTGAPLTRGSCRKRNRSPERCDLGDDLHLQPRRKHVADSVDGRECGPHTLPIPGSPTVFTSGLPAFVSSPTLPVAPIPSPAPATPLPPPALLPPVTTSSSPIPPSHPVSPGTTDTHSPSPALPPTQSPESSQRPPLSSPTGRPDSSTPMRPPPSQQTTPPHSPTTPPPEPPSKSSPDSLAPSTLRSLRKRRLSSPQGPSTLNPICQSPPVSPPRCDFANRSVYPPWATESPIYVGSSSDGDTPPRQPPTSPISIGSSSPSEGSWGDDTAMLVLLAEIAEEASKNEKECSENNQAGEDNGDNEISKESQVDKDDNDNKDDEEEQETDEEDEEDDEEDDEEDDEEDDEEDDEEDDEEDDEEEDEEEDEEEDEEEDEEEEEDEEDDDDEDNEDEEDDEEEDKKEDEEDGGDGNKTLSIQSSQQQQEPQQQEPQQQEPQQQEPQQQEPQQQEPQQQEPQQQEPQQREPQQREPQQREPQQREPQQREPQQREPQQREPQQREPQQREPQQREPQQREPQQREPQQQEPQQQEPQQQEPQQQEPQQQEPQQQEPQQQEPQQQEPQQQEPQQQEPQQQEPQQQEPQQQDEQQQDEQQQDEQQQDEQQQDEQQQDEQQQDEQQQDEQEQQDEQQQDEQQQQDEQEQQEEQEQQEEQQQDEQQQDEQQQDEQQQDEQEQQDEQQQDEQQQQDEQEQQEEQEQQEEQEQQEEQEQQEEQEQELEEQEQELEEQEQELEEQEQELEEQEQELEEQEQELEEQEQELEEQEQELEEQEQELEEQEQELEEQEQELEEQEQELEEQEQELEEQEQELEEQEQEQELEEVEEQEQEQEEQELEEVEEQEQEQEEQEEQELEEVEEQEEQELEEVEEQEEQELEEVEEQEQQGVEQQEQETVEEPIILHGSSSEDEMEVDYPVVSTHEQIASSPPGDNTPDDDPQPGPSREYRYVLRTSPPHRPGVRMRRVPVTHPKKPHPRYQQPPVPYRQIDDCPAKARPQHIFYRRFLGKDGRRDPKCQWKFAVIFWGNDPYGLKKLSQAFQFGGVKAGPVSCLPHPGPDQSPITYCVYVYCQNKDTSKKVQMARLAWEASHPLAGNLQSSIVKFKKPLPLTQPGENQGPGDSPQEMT
CAL PDZ FP-2: CAL PDZ peptide-binding inhibitors, primary screen, biochemical, fluorescence polarization, Cer-tagged CAL PDZ, HTS | 330,000 compounds, 0.02% hits | purified CAL PDZ, TMR-peptide fluorescence polarization, 1 h | AID 504414, 2011 | inhibition, % at 20 µM;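 active = highest replicate inhibition of at least 40%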
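material = purified tagged CAL PDZ domain construct (CerCALP) | compound dosing = 20 µM, one dose | times = 1 h at RT | measured by = fluorescence polarization from S- and P-plane intensities, G-factor corrected | read-out = inhibition from polarization loss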
Keap1-Nrf2 PPI: Keap1-Nrf2 protein-protein interaction inhibitors, primary screen, biochemical, fluorescence polarization, single point; Kelch-like ECH-associated protein 1 (Homo sapiens), Q14145; 340,000 compounds, 0.15% hits; inhibition, % at 9.4 µM; Keap1 Kelch-Nrf2 peptide fluorescence polarization, 1536-well; in the data active = inhibition above about 12%; inconclusive = no clear call, values can overlap the other calls; inactive = below about 7.3%;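 also: human Keap1 Kelch domain with fluorescein labeled Nrf2 9mer peptide probe; higher means more block of Keap1 binding to Nrf2 peptide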
Each line names hits and unclear results; the compound was inactive in the other large screens. Most compounds without a hit are left out; they make up all but 1.5% or so of the library.

CC(Sc1ccsc1[N+](=O)[O-])C(=O)NCc1ccccc1 (centres undefined)	LANA-H2B inh 22 (no result: CAL PDZ FP-1, LANA DNA inh, CAL PDZ FP-2, Keap1-Nrf2 PPI)
Cc1cccc(N2CCN(C(=O)c3ccc(NC4=NC5CS(=O)(=O)CC5S4)cc3)CC2C)c1 (centres undefined)	CAL PDZ FP-1 93
Cn1nnnc1SCC(=O)Nc1ccc(Oc2ccccc2)cc1	none
Cc1ccc(-c2ccc(S(=O)(=O)NCc3ccco3)cc2)cc1	CAL PDZ FP-1 active
Cc1ccc(OCCSc2cc(C)nc(N)n2)cc1	none
COc1cc2sc3cc(NCC[C@@H]4CCCN4C)ccc3c(=O)c2cc1OC	CaV13 FRET inh 36.2
CCOC(=O)C1=C(C(=O)OCC)C2N(Cc3ccc(C#N)cc3)c3ccccc3[C@@]23C[C@@H](C(=O)OC)N(S(=O)(=O)c2cccs2)C3=N1 (some centres undefined)	none (no result: CAL PDZ FP-1, LANA DNA inh, LANA-H2B inh, CAL PDZ FP-2, Keap1-Nrf2 PPI)
COc1ccc(CNC(=O)CCS(=O)(=O)c2ccc3c(c2)oc(=O)n3C)cc1	none
COc1ccc(C(=O)C2CCN(CC(=O)Nc3ccc(OC)cc3OC)CC2)cc1	LANA-H2B inh 19
COCCN(CCOC)C(=O)c1sc2nc(-c3ccccc3)cn2c1C	none
COc1ccc(C(=O)N2CCCC(CCC(=O)NCc3ccc(F)c(F)c3)C2)o1 (centres undefined)	CAL PDZ FP-1 51
CC(C)C[C@@H](CO)NS(=O)(=O)c1c(F)cccc1F	CAL PDZ FP-1 35 (no result: LANA-H2B inh)
COC(=O)c1cc2c(cc1Cl)N1CCCCCC1=NS2(=O)=O	none
CCN(CC)c1ccc(NC(=O)C2CC(=O)N(Cc3ccccc3)C2)cc1 (centres undefined)	CAL PDZ FP-1 101 (no result: LANA-H2B inh)
COc1ccc(CCNC(=O)C2CC(O)CN2S(=O)(=O)c2ccc(Cl)cc2)cc1OC (centres undefined)	none
C[C@H](O)[C@@H]1C(=O)N2CCc3c([nH]c4c(-c5ccccc5)cccc34)[C@@H]2C[C@@H]1N(C)C(=O)/C=C/c1ccccc1	none (no result: CAL PDZ FP-1, LANA DNA inh, LANA-H2B inh, CAL PDZ FP-2, Keap1-Nrf2 PPI)
O=C(CN1C(=O)NC(Cc2c[nH]c3ccccc23)C1=O)Nc1cccc(S(=O)(=O)N2CCOCC2)c1 (centres undefined)	LANA-H2B inh 24.6
Cc1onc(-c2c(Cl)cccc2Cl)c1C(=O)N1CCN(c2ncccn2)CC1	CAL PDZ FP-1 51
O=C(Nc1ccccc1)NC1CCN(Cc2c(F)cccc2Cl)CC1	none
O=C(NCCc1ccc(Cl)cc1)c1cnccn1	LANA-H2B inh active
O=C(NC1CCCCCC1)c1ccc(-n2cnnc2)cc1	none
Cc1cc(C)c(NC(=O)CNC(=O)c2ccccc2OCc2c(C)noc2C)c(C)c1	none (no result: LANA-H2B inh)
COc1ccc2[nH]c(=O)c(CN(C(=O)c3cccnc3)c3cc(C)ccc3C)cc2c1	none
COc1cc(OC)c(C(=O)Nc2cccc3ccccc23)cc1OC	CAL PDZ FP-1 33
N#C/C(=C/c1ccc(N2CCOCC2)o1)c1ccc(Cl)cc1	LANA-H2B inh 10
NC(=S)N=Nc1c(O)cc(O)c2[nH]c(=O)ccc12	Keap1-Nrf2 PPI 15 (no result: LANA-H2B inh)
CCCCN1CC(COCc2ccccc2)Oc2cccc(N3CCCCC3)c2S1(=O)=O (centres undefined)	none (no result: CAL PDZ FP-1, LANA DNA inh, LANA-H2B inh, CAL PDZ FP-2, Keap1-Nrf2 PPI)
CCc1ccc(CN2CCCC(CCC(=O)N3CCN(c4ccccn4)CC3)C2)o1 (centres undefined)	none
CC(Oc1cccc(Cl)c1)c1ccnc2nc(/N=C/N(C)C)nn12 (centres undefined)	LANA-H2B inh 112.2
Cc1ccc([C@H]2C(C(=O)O)=CC[C@@H](c3ccc(C)cc3)N2S(=O)(=O)c2ccc(C)cc2)cc1	LANA-H2B inh active
COc1ccc(OC)c(N(CC(=O)NCc2ccccc2)S(=O)(=O)c2ccc(OC)c(OC)c2)c1	LANA-H2B inh 40.8
S=C(NCc1ccco1)N1CCN(c2ccccn2)CC1	none (no result: CAL PDZ FP-1)
COc1cccc2sc3ccc(NCCC4CCCN4C)cc3c(=O)c12 (centres undefined)	none
C=CCN1C=CC=C/C1=C1\SC(=S)N(C)C1=O	CAL PDZ FP-1 35
CCn1nc(C(=O)OCC(=O)c2c[nH]c3ccccc23)c2ccccc2c1=O	none (no result: CAL PDZ FP-1)
Fc1cccc(F)c1-n1c(CN2CCCC2)csc1=S	LANA-H2B inh 33
CN(C)c1ccc(CNC(=O)CCS(=O)(=O)c2ccc3c(c2)oc(=O)n3C)cc1	CAL PDZ FP-1 63.2
COc1ccc(NC(=S)NC(=O)C2CCCCC2)cc1	none
C[C@H](O)[C@@H]1C(=O)N2CCc3c([nH]c4cccc(-c5ccccc5)c34)[C@@H]2C[C@@H]1N(C)C(=O)Nc1ccccc1	none (no result: CAL PDZ FP-1, LANA DNA inh, LANA-H2B inh, CAL PDZ FP-2, Keap1-Nrf2 PPI)
COC(=O)c1cc2c(c3c4cc(F)ccc4n(S(=O)(=O)c4cccc(C)c4)c13)C(=O)N(Cc1ccco1)C2	none (no result: CAL PDZ FP-1, LANA DNA inh, LANA-H2B inh, CAL PDZ FP-2, Keap1-Nrf2 PPI)
Cc1cc(C)c2c(c1)/C(=N/NC(=O)c1ccc(O)cc1)CCC2	CAL PDZ FP-1 68.6
COC(=O)[C@]12C[C@H](CC(=O)NCc3ccc(C)o3)C(=O)N(Cc3ccc4c(c3)OCO4)C1=C[C@H](C(C)(C)C)O[C@@H]2C	none (no result: CAL PDZ FP-1, LANA DNA inh, LANA-H2B inh, CAL PDZ FP-2, Keap1-Nrf2 PPI)
O=C(NNS(=O)(=O)c1ccc(F)cc1)c1ccc(S(=O)(=O)N2CCCCC2)cc1	none (no result: LANA-H2B inh)
COC(=O)c1ccc2c(=O)n(CCCCCC(=O)NC3CCCCC3)c(=O)[nH]c2c1	none (no result: CAL PDZ FP-1, LANA DNA inh, LANA-H2B inh, CAL PDZ FP-2, Keap1-Nrf2 PPI)
COc1ccc(C(=O)c2sc3nc(-c4ccc(OC)cc4)ccc3c2N)cc1	CaV13 FRET inh 134.4
COc1ccccc1NC(=O)C1CCN(C(=O)NCc2ccccc2)CC1	CAL PDZ FP-1 56
Cc1ccc(-c2nc3c(C)cc(Br)cn3c2Cc2ccccc2C(F)(F)F)cc1	none (no result: CAL PDZ FP-1, LANA DNA inh, LANA-H2B inh, CAL PDZ FP-2, Keap1-Nrf2 PPI)
COC(=O)[C@]12C[C@H](CC(=O)NCCC(C)C)C(=O)N(Cc3ccc4c(c3)OCO4)C1=C[C@H](C(C)(C)C)O[C@@H]2C	none (no result: CAL PDZ FP-1, LANA DNA inh, LANA-H2B inh, CAL PDZ FP-2, Keap1-Nrf2 PPI)
COCCN(C(=O)c1ccco1)c1nnc(-c2ccc(F)cc2)s1	CAL PDZ FP-1 40
O=C(CSc1cccc[n+]1[O-])c1ccc(Cl)s1	none
O=C(Nc1cccnc1Cl)c1cc2ccccc2o1	none (no result: CAL PDZ FP-2)
COC(=O)[C@@H](Cc1ccccc1)NC(=O)[C@H]1O[C@@H](n2cnc3c(=O)[nH]c(N)nc32)[C@H](O)[C@@H]1O	none (no result: CAL PDZ FP-1, LANA DNA inh, LANA-H2B inh, CAL PDZ FP-2, Keap1-Nrf2 PPI)
S=c1[nH]nc(-c2ccc(Cl)cc2Cl)n1-c1ccc(Cl)cc1	LANA-H2B inh 45
CCC(C)n1c(=N)c(C#N)cc2c(=O)n3cccc(C)c3nc21 (centres undefined)	CaV13 FRET inh active
